Test results published in ChEMBL document CHEMBL1250432, “Pteridine-sulfonamide conjugates as dual inhibitors of carbonic anhydrases and dihydrofolate reductase with potential antitumor activity” (Bioorg Med Chem, 2010).
Active and inactive are the calls of the source. No cut-off for these calls is given here.

Tests used:
[1] = tested on: PC-3; experiment: Antiproliferative activity against human PC3 cells after 72 hrs by MTT assay; format: functional, cell-based; settings: PC-3, 72 h
Procedure, shortened: (§1)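 A549 (ATCC) and PC3 cells kept in RPMI-1640 with 10% heat-inactivated FBS, 2 mM glutamine and 1 mM sodium pyruvate at 37 °C in humidified 5% CO2. Seeded at about 5000 cells/well and exposed continuously for 72 h to a range of inhibitor concentrations, with MTX as control. Viability read by MTT assay; IC50 reported.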

[2] = target: Carbonic anhydrase 9 (Homo sapiens, UniProt Q16790); experiment: Inhibition of human recombinant carbonic anhydrase 9 after 15 mins by stopped flow CO2 hydration assay
[3] = target: Dihydrofolate reductase (Lactobacillus casei, UniProt P00381); experiment: Inhibition of Lactobacillus casei DHFR by spectrophotometric analysis; set-up: species or system Lacticaseibacillus casei
[4] = target: Dihydrofolate reductase (Lactobacillus casei) (UniProt P00381); experiment: Inhibition of Lactobacillus casei DHFR at 0.5 mM by spectrophotometric analysis; settings: Lacticaseibacillus casei
Procedure, shortened: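 L. casei DHFR activity followed spectrophotometrically as the fall in absorbance at 340 nm from NADPH oxidation, with and without inhibitor, at 30 °C. Inhibitor tested at 0.5 mM, the highest concentration used.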

[5] = tested on: A549; experiment: Antiproliferative activity against human A549 cells after 72 hrs by MTT assay; format: functional, cell-based; settings: A549, 72 h; procedure, shortened: as §1

Sequence of Dihydrofolate reductase (P00381 whole entry): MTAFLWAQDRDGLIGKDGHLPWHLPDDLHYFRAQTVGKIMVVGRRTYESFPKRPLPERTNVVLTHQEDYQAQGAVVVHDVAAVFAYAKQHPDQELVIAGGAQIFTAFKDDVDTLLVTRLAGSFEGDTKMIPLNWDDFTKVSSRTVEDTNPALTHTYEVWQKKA
Sequence of Dihydrofolate reductase (Lactobacillus casei) (P00381 whole entry): as above

Row | SMILES | IC50 [1] [µM] | Ki [2] [µM] | IC50 [3] [µM] | inhibition [4] | IC50 [5] [µM]
1 | Nc1nc(N)c2nc(CNc3ccc(S(=O)(=O)O)cc3)cnc2n1 | 500 | > 1 | 2 |  | 
2 | Nc1nc(N)c2nc(CNCCc3ccc(S(N)(=O)=O)cc3)cnc2n1 | 300 |  |  | inactive | 
3 | CN(Cc1cnc2nc(N)nc(N)c2n1)c1ccc(C(=O)N[C@@H](CCC(=O)O)C(=O)O)cc1 [METHOTREXATE] | 0.001 |  |  |  | 0.005
4 | Nc1nc(N)c2nc(CNc3ccc(C(=O)NCCc4ccc(S(=O)(=O)O)cc4)cc3)cnc2n1 | 500 | > 1 | 1.3 |  | 
5 | Nc1nc(N)c2nc(CNCCc3ccc(S(=O)(=O)O)cc3)cnc2n1 | 460 | > 1 |  | inactive | 
6 | Nc1nc(N)c2nc(CNc3ccc(S(N)(=O)=O)cc3)cnc2n1 | 550 | 0.0021 | 2.5 |  | 
7 | CN(Cc1cnc2nc(N)nc(N)c2n1)c1ccc(C(=O)NCCc2ccc(S(N)(=O)=O)cc2)cc1 | 500 | 0.0037 | 1.8 |  | 
8 | Nc1nc(N)c2nc(CNc3ccc(C(=O)NCCc4ccc(S(N)(=O)=O)cc4)cc3)cnc2n1 | 400 | 0.0025 | 20 |  | 2000
